Data: ChEMBL document CHEMBL1151466 (Antimicrob Agents Chemother, 2008)
One block for each compound: values may come before it.

Legend:
[1] = system: Homo sapiens; assay: Tlag in Paua New Guinean children with uncomplicated malaria at 20 mg/kg daily for 3 days; type: ADME, organism-based; set-up: dose 20 mg/kg; details: in vivo, 72 h
In short: (§1)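 Children aged 5–10 y with uncomplicated malaria were given oral DHA-PQ at PQ phosphate 20 mg/kg (11.5 mg base/kg) daily at 0, 24 and 48 h, swallowed with water, without fasting. Sampling was serial to day 42. Heparin plasma was stored at −80°C, extracted with hexane-isoamyl alcohol, and assayed by HPLC with UV detection at 340 nm. Parameters came from a two-compartment model with 1/y2 weighting.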

[2] = Apparent clearance with respect to bioavailability in human after fat meal using non-compartmental analysis; type: ADME, organism-based; details: in vivo
[3] = Apparent clearance with respect to bioavailability in Paua New Guinean children with uncomplicated malaria at 20 mg/kg daily for 3 days; type: ADME, organism-based; details: human, in vivo; in short: as §1
[4] = Elimination half life in Cambodian children with malaria; type: ADME, organism-based; details: human, in vivo; read-out: beta t1/2 (converted)
[5] = Volume of distribution at steady state with respect to bioavailability in Vietnamese human; type: ADME, organism-based; details: in vivo, read-out: Vc/F
[6] = Volume of distribution at steady state with respect to bioavailability in Cambodian children with malaria; type: ADME, organism-based; details: human, in vivo; read-out: Vc/F
[7] = AUC (0 to 42 days) in Paua New Guinean children with uncomplicated malaria at 20 mg/kg daily for 3 days; type: ADME, organism-based; set-up: time < 1008 hr, dose 20 mg/kg; details: human, plasma; in short: as §1
[8] = species: Homo sapiens; assay: Volume of distribution at steady state with respect to bioavailability in human after fat meal using non-compartmental analysis; type: ADME, organism-based; details: in vivo
[9] = Apparent clearance with respect to bioavailability in human after fasting using non-compartmental analysis; type: ADME, organism-based; details: in vivo
[10] = Apparent clearance with respect to bioavailability in Vietnamese human; type: ADME, organism-based; details: in vivo
[11] = system: Plasmodium falciparum; assay: Antiplasmodial activity against chloroquine-sensitive Plasmodium falciparum; type: functional, organism-based
[12] = Volume of distribution at steady state with respect to bioavailability in Paua New Guinean children with uncomplicated malaria at 20 mg/kg daily for 3 days; type: ADME, organism-based; details: human, in vivo, read-out: Vc/F; in short: as §1
[13] = Elimination half life in Paua New Guinean children with uncomplicated malaria at 20 mg/kg daily for 3 days; type: ADME, organism-based; set-up: dose 20 mg/kg; details: human, in vivo, read-out: beta t1/2 (converted); in short: as §1
[14] = AUC (0 to infinity) in Paua New Guinean children with uncomplicated malaria at 20 mg/kg daily for 3 days; type: ADME, organism-based; set-up: time infinity, dose 20 mg/kg; details: human, plasma; in short: as §1
[15] = system: Plasmodium falciparum; assay: Antiplasmodial activity against chloroquine-resistant Plasmodium falciparum; type: functional, organism-based
[16] = AUC (0 to infinity) in Paua New Guinean children with uncomplicated malaria; type: ADME, organism-based; set-up: time infinity; details: human, plasma
[17] = AUC (0 to 42 days) in Paua New Guinean children with uncomplicated malaria; type: ADME, organism-based; set-up: time < 1008 hr; details: human, plasma
[18] = Elimination half life in Paua New Guinean children with uncomplicated malaria; type: ADME, organism-based; details: human, in vivo; read-out: beta t1/2 (converted)
[19] = Apparent clearance with respect to bioavailability in human with malaria; type: ADME, organism-based; details: in vivo
[20] = Elimination half life in Paua New Guinean children with uncomplicated malaria at 10 mg/kg daily for 3 days; type: ADME, organism-based; set-up: dose 10 mg/kg; details: human, in vivo, read-out: beta t1/2 (converted)
In short: (§2)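 Children aged 5–10 y with uncomplicated malaria took oral CQ at 10 mg base/kg daily at 0, 24 and 48 h, with single-dose SP given alongside the first dose, without fasting. Heparin plasma was sampled serially to day 42, stored at −80°C, extracted with t-butyl methyl ether, and measured by HPLC-UV at 340 nm. Two-compartment model fitting used 1/y2 weighting.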

[21] = system: Homo sapiens; assay: Tlag in Paua New Guinean children with uncomplicated malaria at 10 mg/kg daily for 3 days; type: ADME, organism-based; set-up: dose 10 mg/kg; details: in vivo, 72 h; in short: as §2
[22] = AUC (0 to 42 days) in Paua New Guinean children with uncomplicated malaria at 10 mg/kg daily for 3 days; type: ADME, organism-based; set-up: time < 1008 hr, dose 10 mg/kg; details: human, plasma; in short: as §2
[23] = Volume of distribution at steady state with respect to bioavailability in Paua New Guinean children with uncomplicated malaria at 10 mg/kg daily for 3 days; type: ADME, organism-based; details: human, in vivo, read-out: Vc/F; in short: as §2
[24] = system: Homo sapiens; assay: AUC (0 to infinity) in Paua New Guinean children with uncomplicated malaria at 10 mg/kg daily for 3 days; type: ADME, organism-based, Plasma; set-up: time infinity, dose 10 mg/kg; details: in vivo, 72 h; in short: as §2
[25] = Apparent clearance with respect to bioavailability in human; type: ADME, organism-based; details: in vivo

SMILES: Clc1ccc2c(N3CCN(CCCN4CCN(c5ccnc6cc(Cl)ccc56)CC4)CC3)ccnc2c1 [PIPERAQUINE]
Tlag [1]: 0.89 h
CL/F [2]: 10 mL/min/kg
CL/F [3]: 14.2 mL/min/kg
half-life [4]: 13.5 days
Vd/F [5]: 103 L/kg
Vd/F [6]: 614 L/kg
AUC at 1008 h [7]: 76.4 µM·h
Vc/F [8]: 365 L/kg
CL/F [9]: 19 mL/min/kg
CL/F [10]: 16.2 mL/min/kg
IC50 [11]: 0.0355 µM
Vd/F [12]: 431 L/kg
half-life [13]: 17.2 days
AUC(0-inf) [14]: 87.4 µM·h
IC50 [15]: 0.0407 µM

SMILES: CCNCCCC(C)Nc1ccnc2cc(Cl)ccc12 (configuration not stated) [DESETHYLCHLOROQUINE]
AUC(0-inf) [16]: 98.5 µM·h
AUC(0-t) at 1008 h [17]: 83.6 µM·h
IC50 [11]: 0.0178 µM
half-life [18]: 12.1 days
IC50 [15]: 0.0374 µM

CL/F [19]: 2.17 mL/min/kg
half-life [20]: 9.71 days
Tlag [21]: 0.55 h
AUC at 1008 h [22]: 117 µM·h
Vd/F [23]: 154 L/kg
AUC [24]: 122.5 µM·h
CL/F [25]: 2.17 mL/min/kg
SMILES: CCN(CC)CCCC(C)Nc1ccnc2cc(Cl)ccc12 (configuration not stated) [CHLOROQUINE]
